Results published in ChEMBL document CHEMBL4371072, “Structure-Activity Relationship Studies and Plasmodium Life Cycle Profiling Identifies Pan-Active N-Aryl-3-trifluoromethyl Pyrido[1,2- a]benzimidazoles Which Are Efficacious in an in Vivo Mouse Model of Malaria” (J Med Chem, 2019).

Tests used:
[1] = Selectivity index, ratio of IC50 for CHO cells to IC50 for chloroquine-sensitive asexual blood stage of Plasmodium falciparum NF54 infected in human RBC; type: toxicity; settings: Chinese hamster, read-out: Ratio IC50
Method in brief: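 Selectivity index taken as the ratio of the CHO-cell IC50 to the P. falciparum NF54 IC50.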

[2] = Solubility of the compound; type: physicochemical
[3] = tested on: Plasmodium falciparum; experiment: Antiplasmodial activity against chloroquine-sensitive final late stage of Plasmodium falciparum NF54-Mal8p1.16-GFP-Luc gametocytes after 24 hrs by BacTiter-Glo assay; type: functional, organism-based; settings: NF54, 24 h
Method in brief: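 Late-stage PfNF54 gametocytes produced in vitro; gametocytocidal IC50 via luciferase reporter and ATP bioluminescence platforms; n=3 independent biological replicates in technical triplicates, ± S.E.M.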

[4] = molecular target: T1, hERG (KCNH2) (Homo sapiens, UniProt Q12809); experiment: Inhibition of human ERG expressed in CHO cells assessed as reduction in peak channel current at 0.3 uM by IonWork patch-clamp electrophysiology method relative to control; type: cell-based; settings: CHO cells expressing human ERG
[5] = AUC (0 to infinity) in C57B1/6 mouse at 20 mg/kg, po by LC-MS/MS analysis; type: ADME, organism-based; set-up: dose 20 mg/kg, time infinity, route oral; settings: in vivo
Method in brief: (§1)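 Mouse oral PK: C57B1/6 mice (n=3) dosed orally at 20 mg/kg. Blood concentrations followed over time; values are means of 3 mice.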

[6] = tested on: Plasmodium berghei; experiment: Antimalarial activity against GFP-fused Plasmodium berghei ANKA infected in NMRI mouse assessed as host mean survival time at 50 mg/kg, po administered consecutively at 4, 24, 48 and 72 hrs post infection; type: functional
Method in brief: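 NMRI mice infected intravenously with P. berghei; oral treatment at 4, 24, 48 and 72 h post-infection (4 x 50 mg/kg), vehicle to controls; reference drug 4 x 30 mg/kg orally on four consecutive days. Parasitemia compared with untreated controls; mean survival days recorded; cure if no parasitemia 30 days after treatment.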

[7] = Half life in C57B1/6 mouse at 2 mg/kg, iv by LC-MS/MS analysis; type: ADME, organism-based; settings: in vivo
Method in brief: (§2)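 Mouse IV PK: C57B1/6 mice (n=2) given 2 mg/kg intravenously as a solution in dimethylacetamide, polyethylene glycol and propylene glycol/ethanol (4:1) at ratio 1:3:6. Blood concentrations followed over time; values are means of 2 mice.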

[8] = Metabolic stability in human liver microsomes assessed as parent compound remaining at 0.1 uM after 30 mins in presence of NADPH by LC-MS/MS analysis; settings: liver microsomes
[9] = tested on: Plasmodium berghei; experiment: Antimalarial activity against liver stage form of luciferase transfected Plasmodium berghei sporozoites infected in human HuH7 cells preincubated with host cells for 1 hr followed by plasmodial infection and measured after 48 hrs by bioluminescence method; type: functional, organism-based; settings: Huh-7
[10] = AUC (0 to infinity) in C57B1/6 mouse at 2 mg/kg, iv by LC-MS/MS analysis; type: ADME, organism-based; set-up: dose 2 mg/kg, route intravenous, time infinity; settings: in vivo; method in brief: as §2
[11] = Lipophilicity, log D of the compound; type: physicochemical; settings: octanol/water
Method in brief: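 LogD computed with ChemDraw 16.0.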

[12] = molecular target: T1, hERG (KCNH2); experiment: Inhibition of human ERG expressed in CHO cells assessed as reduction in peak channel current at 10 uM by IonWork patch-clamp electrophysiology method relative to control; type: cell-based; settings: CHO cells expressing human ERG
Method in brief: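 hERG potassium channel profiled by IonWorks patch-clamp electrophysiology, with 10 μM as the highest concentration tested. Values are the mean of 3 results from experiments run as biological and technical triplicates.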

[13] = Cmax in C57B1/6 mouse at 20 mg/kg, po by LC-MS/MS analysis; type: ADME, organism-based; set-up: dose 20 mg/kg, route oral; settings: in vivo; method in brief: as §1
[14] = tested on: Plasmodium falciparum; experiment: (§3) Antiplasmodial activity against chloroquine-resistant asexual blood stage of Plasmodium falciparum K1 infected in human RBC assessed as reduction in [3H]hypoxanthine incorporation preincubated for 48 hrs followed by [3H]hypoxanthine addition measured after 24 hrs by liquid scintillation counting method; type: functional, organism-based
Method in brief: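 Asexual blood-stage P. falciparum K1 (multidrug resistant) screened by modified [3H]-hypoxanthine incorporation assay; IC50 as mean of n ≥ 2 assays, replicates differing above 3-fold excluded; chloroquine and artesunate controls.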

[15] = Half life in C57B1/6 mouse at 20 mg/kg, po by LC-MS/MS analysis; type: ADME, organism-based; settings: in vivo; method in brief: as §1
[16] = Oral bioavailability in C57B1/6 mouse at 20 mg/kg by LC-MS/MS analysis; type: ADME, organism-based; settings: in vivo
Method in brief: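 Oral bioavailability from C57B1/6 mice dosed 20 mg/kg orally (n=3), referenced to a separate intravenous set at 2 mg/kg (n=2) formulated in dimethylacetamide/polyethylene glycol/propylene glycol–ethanol (4:1), ratio 1:3:6.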

[17] = tested on: Plasmodium berghei; experiment: Antimalarial activity against GFP-fused Plasmodium berghei ANKA infected in NMRI mouse assessed as inhibition of parasitemia at 50 mg/kg, po administered consecutively at 4, 24, 48 and 72 hrs post infection by flow cytometry relative to control; type: functional
Method in brief: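 NMRI mice infected intravenously with P. berghei; oral treatment at 50 mg/kg given 4, 24, 48 and 72 h post-infection (4 x 50 mg/kg). Control mice received vehicle only. Parasitemia of treated animals compared with that of untreated controls. Mice counted as cured if no parasitemia was detected 30 days after treatment.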

[18] = Tmax in C57B1/6 mouse at 20 mg/kg, po by LC-MS/MS analysis; type: ADME, organism-based; settings: in vivo; method in brief: as §1
[19] = molecular target: Voltage-gated inwardly rectifying potassium channel KCNH2 (Homo sapiens, UniProt Q12809); experiment: Inhibition of human ERG expressed in CHO cells assessed as reduction in peak channel current by IonWork patch-clamp electrophysiology method; type: cell-based
[20] = tested on: CHO; experiment: Cytotoxicity against CHO cells after 48 hrs by MTT assay; type: cell-based; settings: Cricetulus griseus
[21] = Clearance in C57B1/6 mouse at 2 mg/kg, iv by LC-MS/MS analysis; type: ADME, organism-based; settings: in vivo; method in brief: as §2
[22] = Volume of distribution in C57B1/6 mouse at 2 mg/kg, iv by LC-MS/MS analysis; type: ADME, organism-based; settings: in vivo; method in brief: as §2
[23] = Time at which blood concentration stays above in vitro antiplasmodial Plasmodium falciparum NF54 IC50 in C57B1/6 mouse at 20 mg/kg, po; type: ADME, organism-based; settings: in vivo
[24] = Ratio of Cmax in C57B1/6 mouse at 20 mg/kg, po to IC50 for chloroquine-sensitive asexual blood stage of Plasmodium falciparum NF54 infected in human RBC; type: ADME, organism-based; settings: in vivo
[25] = tested on: Plasmodium falciparum; experiment: as §3, with “chloroquine-sensitive” for “chloroquine-resistant”, “NF54” for “K1”; type: functional, organism-based
Method in brief: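 Asexual blood-stage P. falciparum NF54 assay, run as a modified [3H]-hypoxanthine incorporation assay. Values are the mean of n ≥ 2 assays; determinations differing more than 3-fold were excluded. Chloroquine and artesunate served as controls.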

[26] = Metabolic stability in Balb/c mouse liver microsomes assessed as parent compound remaining at 0.1 uM after 30 mins in presence of NADPH by LC-MS/MS analysis; settings: liver microsomes
[27] = Half life in human liver microsomes at 0.1 uM in presence of NADPH by LC-MS/MS analysis; settings: liver microsomes
[28] = Half life in Balb/c mouse liver microsomes at 0.1 uM in presence of NADPH by LC-MS/MS analysis; settings: liver microsomes
[29] = Resistance index, ratio of IC50 for chloroquine-resistant asexual blood stage of Plasmodium falciparum K1 infected in human RBC to IC50 for chloroquine-sensitive asexual blood stage of Plasmodium falciparum NF54 infected in human RBC; type: functional

T1 sequence (Q12809 whole entry): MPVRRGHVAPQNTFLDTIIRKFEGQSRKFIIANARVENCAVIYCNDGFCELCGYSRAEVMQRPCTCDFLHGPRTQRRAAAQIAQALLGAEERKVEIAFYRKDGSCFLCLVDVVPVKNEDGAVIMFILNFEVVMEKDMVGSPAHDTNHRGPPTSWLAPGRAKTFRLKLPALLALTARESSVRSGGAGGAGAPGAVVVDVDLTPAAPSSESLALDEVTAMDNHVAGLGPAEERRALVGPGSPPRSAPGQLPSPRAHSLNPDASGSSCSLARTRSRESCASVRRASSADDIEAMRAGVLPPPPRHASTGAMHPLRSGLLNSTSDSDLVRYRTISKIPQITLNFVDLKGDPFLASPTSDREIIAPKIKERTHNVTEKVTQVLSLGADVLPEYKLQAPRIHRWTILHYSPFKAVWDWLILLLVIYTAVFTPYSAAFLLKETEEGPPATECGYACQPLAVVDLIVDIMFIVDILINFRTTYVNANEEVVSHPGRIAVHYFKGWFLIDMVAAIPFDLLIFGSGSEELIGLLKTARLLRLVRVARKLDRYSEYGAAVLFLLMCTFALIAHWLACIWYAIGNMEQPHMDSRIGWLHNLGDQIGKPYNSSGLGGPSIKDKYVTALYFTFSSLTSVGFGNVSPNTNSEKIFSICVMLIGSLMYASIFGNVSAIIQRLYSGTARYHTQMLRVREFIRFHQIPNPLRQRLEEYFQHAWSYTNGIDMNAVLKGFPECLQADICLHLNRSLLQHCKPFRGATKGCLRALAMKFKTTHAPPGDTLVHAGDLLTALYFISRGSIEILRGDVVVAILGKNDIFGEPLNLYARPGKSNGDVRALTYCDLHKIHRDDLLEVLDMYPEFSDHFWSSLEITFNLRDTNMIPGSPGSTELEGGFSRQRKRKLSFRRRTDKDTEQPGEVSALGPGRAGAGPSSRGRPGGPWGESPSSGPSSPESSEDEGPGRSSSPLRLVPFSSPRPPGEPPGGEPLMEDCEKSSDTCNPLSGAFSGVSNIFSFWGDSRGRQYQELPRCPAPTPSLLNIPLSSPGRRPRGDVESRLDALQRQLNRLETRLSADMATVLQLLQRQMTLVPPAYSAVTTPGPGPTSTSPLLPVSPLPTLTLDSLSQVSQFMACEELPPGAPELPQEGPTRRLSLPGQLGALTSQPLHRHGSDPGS
Chain of Voltage-gated inwardly rectifying potassium channel KCNH2 (Q12809 whole entry): as above

N#Cc1c(C(F)(F)F)cc(Nc2ccc(OC(F)(F)F)cc2)n2c1nc1ccccc12
selectivity ratio [1]: 103
solubility [2]: < 5 µM
IC50 [3]: 3320 nM
inhibition at 0.3 µM [4]: 7.51%
AUC [5]: 19.4 µM·h
MST [6]: 12 days
half-life [7]: 11.4 h
remaining at 0.5 h, 0.1 µM [8]: > 99%
IC50 [9]: 110 nM
AUC [10]: 79.6 µM·h
logD [11]: 5.34
inhibition at 10 µM [12]: < 40%
Cmax [13]: 1100 nM
IC50 [14]: 150 nM
half-life [15]: 7.86 h
bioavailability [16]: 2%
inhibition in vivo at 50 mg/kg [17]: 98%
Tmax [18]: 5 h
IC50 [19]: > 10000 nM
IC50 [20]: 17600 nM
clearance [21]: 0.97 mL/min/kg
Vd [22]: 0.9 L/kg
Time [23]: > 20 h
Ratio [24]: 6
IC50 [25]: 170 nM
remaining at 0.5 h, 0.1 µM [26]: > 99%
half-life at 0.1 µM [27]: > 2.5 h
half-life at 0.1 µM [28]: > 2.5 h
Ratio IC50 [29]: 0.88
